Assay results taken from ChEMBL document CHEMBL3271964, “Synthesis and biological activity of new 2-nitroimidazole derivatives” (J Med Chem, 1978).
In brackets after ≈: the same amount, converted by molar mass. Activity calls are given as the source filed them.

Tests used:
Staphylococcus aureus = experiment: Antimicrobial activity against Staphylococcus aureus Tour by microtitre method; type: functional
Streptococcus pyogenes = experiment: Antimicrobial activity against Streptococcus pyogenes C 203 by microtitre method; type: functional
Clostridium perfringens = experiment: Antimicrobial activity against Clostridium perfringens ISS 30543 by broth dilution method; type: functional
[1] = test system: Mycoplasmoides gallisepticum; experiment: Antimicrobial activity against Mycoplasma gallisepticum S6 Weybridge by broth dilution method; type: functional
Trichomonas vaginalis [2] = experiment: Antimicrobial activity against Trichomonas vaginalis by broth dilution method; type: functional
Trichomonas vaginalis [3] = experiment: Antimicrobial activity against Trichomonas vaginalis infected in po dosed mouse; type: functional
Method in brief: (§1)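 Mice infected subcutaneously, then dosed orally. Vehicle depended on compound: suspension in aqueous 0.75% sodium carboxymethylcellulose, DMF-H₂O, DMF-phosphate buffer pH 7.38, or water. ED₅₀ determined, with metronidazole run in parallel. The relative value is ED₅₀ (test) / ED₅₀ (metronidazole).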

Trichomonas vaginalis [4] = experiment: Antimicrobial activity against Trichomonas vaginalis infected in po dosed mouse relative to metronidazole; type: functional; method in brief: as §1
[5] = Acute toxicity in po dosed mouse; type: organism-based; conditions: in vivo
Method in brief: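 Acute toxicity in mice by the oral route. Compounds were given as suspensions in aqueous 0.5% Methocel 90-HG.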

[6] = Therapeutic index, ratio of LD50 for po dosed mouse to ED50 for Trichomonas vaginalis infected in po dosed mouse; type: organism-based; conditions: in vivo, read-out: Ratio LD50/ED50
Method in brief: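 Ratio of two mouse values, both dosed orally. The LD50 comes from acute toxicity, with compounds suspended in aqueous 0.5% Methocel 90-HG. The ED50 comes from subcutaneous T. vaginalis infection treated orally. The ED50 vehicle varied by compound: suspension in aqueous 0.75% sodium carboxymethylcellulose, DMF-H2O, DMF-phosphate buffer pH 7.38, or H2O.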

Mus musculus [7] = experiment: Toxicity in CF1 mouse assessed as reduction in curiosity at 10 to 600 mg/kg, po by Irwin test; type: organism-based; parameters: dose 10-600 mg/kg, route oral; conditions: in vivo
Method in brief: (§2)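 Irwin observational method in male CF1 mice (19–22 g). Oral dosing of a suspension in 0.5% Methocel 90-HG at 10 mL/kg, up to 600 mg/kg; controls received saline. Directly observable behavioural and autonomic changes were scored, with the threshold dose for onset recorded.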

Mus musculus [8] = experiment: Toxicity in CF1 mouse assessed as reduction in spontaneous activity at 10 to 600 mg/kg, po by Irwin test; type: organism-based; parameters: dose 10-600 mg/kg, route oral; conditions: in vivo; method in brief: as §2
Mus musculus [9] = experiment: Toxicity in CF1 mouse assessed as reduction in body tone at 10 to 600 mg/kg, po by Irwin test; type: organism-based; parameters: dose 10-600 mg/kg, route oral; conditions: in vivo; method in brief: as §2
Mus musculus [10] = experiment: Toxicity in CF1 mouse assessed as reduction in heart rate at 10 to 600 mg/kg, po by Irwin test; type: organism-based; parameters: dose 10-600 mg/kg, route oral; conditions: in vivo; method in brief: as §2
Mus musculus [11] = experiment: Toxicity in CF1 mouse assessed as reduction in respiratory rate at 10 to 600 mg/kg, po by Irwin test; type: organism-based; parameters: dose 10-600 mg/kg, route oral; conditions: in vivo; method in brief: as §2
Mus musculus [12] = experiment: Toxicity in CF1 mouse assessed as reduction in opening of eyelid at 10 to 600 mg/kg, po by Irwin test; type: organism-based; parameters: dose 10-600 mg/kg, route oral; conditions: in vivo; method in brief: as §2
Mus musculus [13] = experiment: Toxicity in CF1 mouse assessed as flaccid paralysis at 600 mg/kg, po by Irwin test; type: organism-based; parameters: dose 600 mg/kg, route oral; conditions: in vivo; method in brief: as §2
Mus musculus [14] = experiment: Toxicity in CF1 mouse assessed as change in sleeping time at 300 mg/kg, po administered 30 mins prior to hexobarbital sodium challenge relative to vehicle-treated control; type: organism-based; parameters: dose 300 mg/kg, route oral; conditions: in vivo, 0.5 h
Method in brief: (§3)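 Male CF1 mice (19–22 g), groups of 30, given oral doses as a 0.5% Methocel 90-HG suspension at 10 mL/kg; saline controls (90 animals). Hexobarbital sodium 75 mg/kg ip given 30 min later, at 25–26 °C. Sleeping time given as mean ± SE and as % change vs controls; Dunnett's t test.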

Mus musculus [15] = experiment: Toxicity in CF1 mouse assessed as change in sleeping time at 600 mg/kg, po administered 30 mins prior to hexobarbital sodium challenge relative to vehicle-treated control; type: organism-based; parameters: dose 600 mg/kg, route oral; conditions: in vivo, 0.5 h; method in brief: as §3
Mus musculus [16] = experiment: Inhibition of strychine sulfate/pentetrazole-induced death in CF1 mouse at 300 to 600 mg/kg, po administered 60 mins prior to strychine sulfate/pentetrazole challenge; type: functional, organism-based
Mus musculus [17] = experiment: Toxicity in CF1 mouse assessed as ataxia at 10 to 600 mg/kg, po by Irwin test; type: organism-based; parameters: dose 10-600 mg/kg, route oral; conditions: in vivo; method in brief: as §2
Mus musculus [18] = experiment: Toxicity in CF1 mouse assessed as cyanosis at 10 to 600 mg/kg, po by Irwin test; type: organism-based; parameters: dose 10-600 mg/kg, route oral; conditions: in vivo; method in brief: as §2

Row | Compound | MIC (Staphylococcus aureus) [µg/mL] | MIC (Streptococcus pyogenes) [µg/mL] | MIC (Clostridium perfringens) [µg/mL] | MIC [1] [µg/mL] | MIC (Trichomonas vaginalis [2]) [µg/mL] | ED50 (Trichomonas vaginalis [3]) [mg/kg] | Ratio ED50 (Trichomonas vaginalis [4]) | LD50 [5] [mg/kg] | selectivity ratio [6] | other results
1 | CC(CO)c1cnc([N+](=O)[O-])n1C (stereo unspecified) | 25 (≈ 135 µM) | 200 (≈ 1080 µM) | 0.8 (≈ 4.32 µM) | 50 (≈ 270 µM) | 25 (≈ 135 µM) | > 10 | >0.7 |  |  | 
2 | Cn1c(C(C)(C)OC(=O)NN)cnc1[N+](=O)[O-] | > 100 | 100 (≈ 411 µM) | 3.1 (≈ 12.7 µM) | 25 (≈ 103 µM) | 100 (≈ 411 µM) | 4.67 | 0.33 | 660 | 141 | 
3 | CCS(=O)(=O)CCn1c([N+](=O)[O-])cnc1C [TINIDAZOLE] | 300 (≈ 1210 µM) | > 300 | 0.3 (≈ 1.21 µM) | > 300 | 3.1 (≈ 12.5 µM) | 2.5 | 0.43 | 3200 | 1280 | 
4 | COC(C)(C)c1cnc([N+](=O)[O-])n1C | > 100 | > 100 | 5 (≈ 25.1 µM) | > 100 | 5 (≈ 25.1 µM) | 8.12 | 0.81 | 805 | 99 | 
5 | Cc1ncc([N+](=O)[O-])n1CCO [METRONIDAZOLE] | > 300 | > 300 | 0.6 (≈ 3.51 µM) | > 300 | 5 (≈ 29.2 µM) |  |  |  | 658 | Activity (Mus musculus [7]): Toxic; Activity (Mus musculus [8]): Toxic; Activity (Mus musculus [9]): Toxic; Activity (Mus musculus [10]): Toxic; Activity (Mus musculus [11]): Toxic; Activity (Mus musculus [12]): Toxic; Activity (Mus musculus [13]): Toxic; Activity (Mus musculus [14]): 29.2%; Activity (Mus musculus [15]): 55.9%; inhibition (Mus musculus [16]): Active; Activity (Mus musculus [17]): Toxic; Activity (Mus musculus [18]): Toxic
6 | O=[N+]([O-])c1cncn1CCN1CCOCC1 [NIMORAZOLE] | > 300 | > 300 | 0.6 (≈ 2.65 µM) | > 300 | 12.5 (≈ 55.3 µM) | 37.9 | 4.66 | 1530 | 40 | 
